Legend:
[1] = (§1) Binding affinity towards 5-hydroxytryptamine 3 receptor by displacement of [3H]2 in Neuroblastoma-Glioma NG-108-15 cells
[2] = molecular target: T1, Serotonin 3 (5-HT3) receptor (Rattus norvegicus) (UniProt P35563+Q9JJ16); test: Serotonin receptor antagonist activity was measured as ability to block the serotonin-induced Bezold-Jarisch reflex in rats after iv administration of 10 ug/Kg; assay type: functional, organism-based; details: in the assay text read “2 ug/Kg” for “10 ug/Kg”
Procedure, shortened: (§2)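 Anaesthetic and strain not given; rats dosed iv with test compound via a right femoral vein cannula. Serotonin 100 μg kg-1 iv was given through the same route 1 min after drug. Inhibition of the serotonin-induced bradycardia (Bezold-Jarisch reflex) was scored.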

[3] = molecular target: T1, Serotonin 3 (5-HT3) receptor (Rattus norvegicus); test: Serotonin receptor antagonist activity was measured as ability to block the serotonin-induced Bezold-Jarisch reflex in rats after iv administration of 2 ug/Kg; assay type: functional, organism-based; procedure, shortened: as §2
[4] = molecular target: T1, Serotonin 3 (5-HT3) receptor (Rattus norvegicus); test: Serotonin receptor antagonist activity was measured as ability to block the serotonin-induced Bezold-Jarisch reflex in rats after iv administration of 100 ug/Kg; assay type: functional, organism-based; procedure, shortened: as §2
[5] = molecular target: T1, Serotonin 3 (5-HT3) receptor (Rattus norvegicus); test: Serotonin receptor antagonist activity was measured as ability to block the serotonin-induced Bezold-Jarisch reflex in rats after iv administration of 20 ug/Kg; assay type: functional, organism-based; procedure, shortened: as §2
[6] = molecular target: 5-hydroxytryptamine receptor 3A; test: as §1
[7] = molecular target: T1, Serotonin 3 (5-HT3) receptor (Rattus norvegicus); test: Serotonin receptor antagonist activity was measured as ability to block the serotonin-induced Bezold-Jarisch reflex in rats after iv administration of 5 ug/Kg; assay type: functional, organism-based; procedure, shortened: as §2
[8] = molecular target: 5-hydroxytryptamine receptor 1B (Rattus norvegicus) (UniProt P28564); test: Binding affinity for 5-hydroxytryptamine 1B receptor was determined by using [3H]5-HT as radioligand
[9] = molecular target: Muscarinic acetylcholine receptor M3 (Rattus norvegicus, UniProt P08483); test: Binding affinity for Muscarinic acetylcholine receptor was determined by using [3H]QNB as radioligand
[10] = molecular target: Sigma non-opioid intracellular receptor 1 (Homo sapiens, UniProt Q99720); test: Binding affinity for Sigma opioid receptor was determined by using [3H](+)-3-(3-hydroxyphenyl)N-1-propyl-piperdine((+)-3-PPP) as radioligand
[11] = molecular target: Mu-type opioid receptor (Homo sapiens, UniProt P35372); test: Binding affinity for Opioid receptor mu 1 was determined by using [3H]naloxone as radioligand
[12] = molecular target: T2, 5-hydroxytryptamine receptor 2C (Rattus norvegicus, UniProt P08909); test: Binding affinity for 5-hydroxytryptamine 1C receptor was determined by using [3H]- mesulergine as radioligand
T2 sequence (P08909 whole entry): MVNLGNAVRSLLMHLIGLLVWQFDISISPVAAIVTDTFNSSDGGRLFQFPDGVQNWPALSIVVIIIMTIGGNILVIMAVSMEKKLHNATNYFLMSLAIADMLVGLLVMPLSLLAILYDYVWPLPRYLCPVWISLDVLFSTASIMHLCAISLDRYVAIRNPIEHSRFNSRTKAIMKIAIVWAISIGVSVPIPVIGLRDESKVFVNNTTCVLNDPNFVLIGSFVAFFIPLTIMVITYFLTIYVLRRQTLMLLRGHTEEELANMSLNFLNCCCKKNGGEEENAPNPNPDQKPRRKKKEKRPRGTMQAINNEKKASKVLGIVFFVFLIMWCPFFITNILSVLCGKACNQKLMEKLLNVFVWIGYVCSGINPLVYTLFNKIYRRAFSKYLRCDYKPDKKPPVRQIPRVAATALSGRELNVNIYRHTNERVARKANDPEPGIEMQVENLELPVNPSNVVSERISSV

[13] = molecular target: D(2) dopamine receptor (Homo sapiens, UniProt P14416); test: Binding affinity for Dopamine receptor D2 was determined by using [3H]spiperone as radioligand
[14] = molecular target: T3, 5-hydroxytryptamine receptor 1A (Mus musculus, UniProt Q64264); test: Binding affinity for 5-hydroxytryptamine 1A receptor was determined by using [3H]8-OH-DPAT as radioligand
T3 sequence (Q64264 whole entry): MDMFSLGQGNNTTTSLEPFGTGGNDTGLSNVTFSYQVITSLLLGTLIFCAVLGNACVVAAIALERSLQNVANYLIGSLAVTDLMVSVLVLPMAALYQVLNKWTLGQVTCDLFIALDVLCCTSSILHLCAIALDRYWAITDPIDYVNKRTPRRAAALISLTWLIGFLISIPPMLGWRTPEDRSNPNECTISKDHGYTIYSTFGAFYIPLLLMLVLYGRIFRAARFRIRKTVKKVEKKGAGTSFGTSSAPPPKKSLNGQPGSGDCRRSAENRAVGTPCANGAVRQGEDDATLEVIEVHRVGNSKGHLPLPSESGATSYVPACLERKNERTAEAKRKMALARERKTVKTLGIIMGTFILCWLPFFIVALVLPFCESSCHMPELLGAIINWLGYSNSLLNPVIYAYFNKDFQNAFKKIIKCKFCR

[15] = molecular target: 5-hydroxytryptamine receptor 2A (Bos taurus, UniProt Q75Z89); test: Binding affinity for 5-hydroxytryptamine 2 receptor was determined by using [3H]ketanserin as radioligand
[16] = molecular target: Beta-2 adrenergic receptor (Canis lupus familiaris, UniProt P54833); test: Binding affinity for Beta adrenergic receptor was determined by using [3H]dihydroalprenolol as radioligand
[17] = molecular target: D(1A) dopamine receptor (Mus musculus, UniProt Q61616); test: Binding affinity for Dopamine receptor D1 was determined by using [3H]SCH-23390 as radioligand
[18] = molecular target: GABA-A receptor; anion channel; test: Displacement of [3H]flunitrazepam from GABA-A Benzodiazepine receptor; assay type: protein-complex assay

Chain of 5-hydroxytryptamine receptor 2A (Q75Z89 whole entry): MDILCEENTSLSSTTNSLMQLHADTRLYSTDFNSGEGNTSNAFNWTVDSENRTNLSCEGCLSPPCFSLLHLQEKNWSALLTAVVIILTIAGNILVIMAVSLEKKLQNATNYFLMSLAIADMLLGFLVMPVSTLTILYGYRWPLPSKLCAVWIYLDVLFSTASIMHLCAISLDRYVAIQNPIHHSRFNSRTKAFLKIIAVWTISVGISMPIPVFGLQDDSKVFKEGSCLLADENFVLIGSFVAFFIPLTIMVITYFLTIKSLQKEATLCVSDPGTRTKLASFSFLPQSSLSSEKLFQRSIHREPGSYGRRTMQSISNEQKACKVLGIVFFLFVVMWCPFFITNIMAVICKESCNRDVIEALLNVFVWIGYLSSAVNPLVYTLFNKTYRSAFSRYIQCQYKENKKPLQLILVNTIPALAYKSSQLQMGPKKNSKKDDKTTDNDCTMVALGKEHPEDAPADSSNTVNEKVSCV
Chain of Beta-2 adrenergic receptor (P54833 whole entry): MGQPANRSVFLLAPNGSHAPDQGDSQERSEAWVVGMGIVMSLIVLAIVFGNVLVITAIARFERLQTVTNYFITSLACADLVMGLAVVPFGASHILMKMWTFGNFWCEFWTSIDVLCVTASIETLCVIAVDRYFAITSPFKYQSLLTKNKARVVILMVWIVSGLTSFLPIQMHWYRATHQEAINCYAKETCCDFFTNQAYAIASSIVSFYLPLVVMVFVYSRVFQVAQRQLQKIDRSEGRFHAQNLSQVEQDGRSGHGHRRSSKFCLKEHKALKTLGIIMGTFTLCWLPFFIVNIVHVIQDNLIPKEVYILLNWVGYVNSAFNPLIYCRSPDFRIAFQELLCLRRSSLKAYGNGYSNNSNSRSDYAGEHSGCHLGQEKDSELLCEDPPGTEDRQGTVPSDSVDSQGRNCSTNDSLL
Chain of D(1A) dopamine receptor (Q61616 whole entry): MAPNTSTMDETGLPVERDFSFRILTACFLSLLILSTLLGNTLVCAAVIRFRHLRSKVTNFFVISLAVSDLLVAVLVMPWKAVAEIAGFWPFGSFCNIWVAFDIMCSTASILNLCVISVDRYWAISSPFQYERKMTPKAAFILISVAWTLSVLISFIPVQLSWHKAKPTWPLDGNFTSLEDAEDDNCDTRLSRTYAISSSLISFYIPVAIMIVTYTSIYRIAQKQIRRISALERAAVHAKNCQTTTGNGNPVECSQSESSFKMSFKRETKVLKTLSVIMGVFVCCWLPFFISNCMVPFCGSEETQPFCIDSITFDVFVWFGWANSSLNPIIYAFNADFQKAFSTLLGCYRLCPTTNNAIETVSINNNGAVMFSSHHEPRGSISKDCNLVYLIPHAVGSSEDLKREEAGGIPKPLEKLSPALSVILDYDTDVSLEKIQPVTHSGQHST
Chain of 5-hydroxytryptamine receptor 1B (Rattus norvegicus) (P28564 whole entry, looked up): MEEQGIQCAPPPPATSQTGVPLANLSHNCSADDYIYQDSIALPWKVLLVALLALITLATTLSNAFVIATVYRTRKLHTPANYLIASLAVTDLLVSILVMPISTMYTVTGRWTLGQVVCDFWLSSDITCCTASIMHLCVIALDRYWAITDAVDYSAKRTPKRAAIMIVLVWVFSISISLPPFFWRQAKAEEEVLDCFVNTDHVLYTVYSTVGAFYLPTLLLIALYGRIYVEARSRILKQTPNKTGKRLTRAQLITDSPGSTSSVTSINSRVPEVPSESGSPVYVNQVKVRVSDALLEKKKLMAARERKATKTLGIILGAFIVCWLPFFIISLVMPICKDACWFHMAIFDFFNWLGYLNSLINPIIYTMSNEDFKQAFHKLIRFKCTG
Chain of Sigma non-opioid intracellular receptor 1 (Q99720 whole entry): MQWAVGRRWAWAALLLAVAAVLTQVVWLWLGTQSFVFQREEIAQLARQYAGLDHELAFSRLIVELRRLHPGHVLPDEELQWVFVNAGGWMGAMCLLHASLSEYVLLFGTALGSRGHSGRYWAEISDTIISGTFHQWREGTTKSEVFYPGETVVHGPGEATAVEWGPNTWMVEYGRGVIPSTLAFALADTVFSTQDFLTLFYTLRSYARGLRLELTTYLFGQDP
Chain of Mu-type opioid receptor (P35372 whole entry): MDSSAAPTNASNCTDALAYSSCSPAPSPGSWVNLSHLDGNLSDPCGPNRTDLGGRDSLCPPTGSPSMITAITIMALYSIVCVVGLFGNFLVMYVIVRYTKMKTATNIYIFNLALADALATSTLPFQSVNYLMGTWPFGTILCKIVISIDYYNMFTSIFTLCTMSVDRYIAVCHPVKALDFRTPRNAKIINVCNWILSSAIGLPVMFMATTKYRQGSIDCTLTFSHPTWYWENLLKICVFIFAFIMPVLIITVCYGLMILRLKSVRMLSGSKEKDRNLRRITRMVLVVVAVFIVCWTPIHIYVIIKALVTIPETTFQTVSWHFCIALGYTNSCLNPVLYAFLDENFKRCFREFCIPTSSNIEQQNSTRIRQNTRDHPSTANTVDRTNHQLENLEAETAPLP
Chain of D(2) dopamine receptor (P14416 whole entry): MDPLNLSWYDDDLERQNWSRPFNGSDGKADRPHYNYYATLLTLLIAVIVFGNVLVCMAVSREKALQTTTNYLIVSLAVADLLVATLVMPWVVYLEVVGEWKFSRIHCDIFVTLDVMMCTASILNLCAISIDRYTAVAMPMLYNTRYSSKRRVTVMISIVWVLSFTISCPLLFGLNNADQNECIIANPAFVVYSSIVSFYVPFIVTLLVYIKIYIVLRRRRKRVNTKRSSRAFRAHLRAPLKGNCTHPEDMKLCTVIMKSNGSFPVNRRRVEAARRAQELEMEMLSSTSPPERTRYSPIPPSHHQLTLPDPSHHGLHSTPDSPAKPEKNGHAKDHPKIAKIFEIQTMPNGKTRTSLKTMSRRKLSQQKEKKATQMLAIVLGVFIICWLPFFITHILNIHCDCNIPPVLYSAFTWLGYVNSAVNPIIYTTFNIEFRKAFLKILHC
Chain of Muscarinic acetylcholine receptor M3 (P08483 whole entry): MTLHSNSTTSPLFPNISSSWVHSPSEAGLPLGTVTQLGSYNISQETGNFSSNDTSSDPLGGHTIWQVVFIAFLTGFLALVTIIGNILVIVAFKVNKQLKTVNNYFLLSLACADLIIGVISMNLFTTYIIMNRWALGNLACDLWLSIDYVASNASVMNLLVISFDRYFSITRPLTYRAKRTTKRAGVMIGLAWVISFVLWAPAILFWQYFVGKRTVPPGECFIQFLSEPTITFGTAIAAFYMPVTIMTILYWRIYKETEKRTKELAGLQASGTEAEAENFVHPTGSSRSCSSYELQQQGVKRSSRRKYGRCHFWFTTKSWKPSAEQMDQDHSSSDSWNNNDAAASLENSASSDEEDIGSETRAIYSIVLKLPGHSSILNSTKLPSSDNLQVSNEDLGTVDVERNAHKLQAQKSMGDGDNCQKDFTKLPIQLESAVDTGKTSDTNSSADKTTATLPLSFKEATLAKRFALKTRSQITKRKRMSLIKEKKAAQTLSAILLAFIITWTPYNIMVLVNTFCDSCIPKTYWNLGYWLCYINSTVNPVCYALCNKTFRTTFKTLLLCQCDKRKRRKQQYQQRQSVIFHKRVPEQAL

`Cc1[nH]cnc1Cc1nc(-c2cccc(Br)c2)cs1` gave a Ki [1] of 2 nM.

With `COc1ccccc1-c1csc(Cc2c[nH]cn2)n1` the Ki [1] was 0.29 nM.

With `CCOc1ccccc1-c1csc(Cc2[nH]cnc2C)n1` the Ki [1] was 0.95 nM.

`COc1ccc(-c2csc(Cc3[nH]cnc3C)n2)cc1` showed a Ki [1] of 390 nM.

In the case of `Cc1ccccc1-c1csc(Cc2[nH]cnc2C)n1`, the Ki [1] is reported as 8.7 nM.

In the case of `COc1c(-c2csc(Cc3[nH]cnc3C)n2)ccc2ccccc12`, the Ki [1] is reported as 95 nM.

With `Cc1[nH]cnc1Cc1nc(-c2ccccc2O)cs1` the Ki [1] was 1.5 nM.

`Cc1[nH]cnc1Cc1nc(-c2cccc(Cl)c2)cs1` gave a Ki [1] of 0.88 nM.

Work on `CN1[C@@H]2CC[C@H]1C[C@@H](OC(=O)c1c[nH]c3ccccc13)C2` yielded an inhibition [2] of 77.5%.

With `Cc1[nH]cnc1Cc1nc(-c2ccccc2C(F)(F)F)cs1` the Ki [1] was 61 nM.

For `CN1[C@@H]2CC[C@H]1C[C@H](OC(=O)c1ccccc1)C2`, the Ki [1] was 329 nM.

With `COc1ccc2ccccc2c1-c1csc(Cc2[nH]cnc2C)n1` the Ki [1] was 400 nM.

`N=C(N)NCCCOC(=O)c1c[nH]c2ccccc12` showed a Ki [1] of 27 nM.

Work on `COc1cccc(OC)c1-c1csc(Cc2[nH]cnc2C)n1` yielded a Ki [1] of 430 nM.

Compound `Cc1[nH]cnc1Cc1nc(-c2ccc(F)cc2)cs1` has a Ki [1] of 4.9 nM.

`N=C(N)NCCOC(=O)c1c[nH]c2ccccc12` gave a Ki [1] of 7.1 nM.

For `c1ccc(-c2csc(Cc3c[nH]cn3)n2)cc1`, the Ki [1] was 1 nM.

Compound `Cc1[nH]cnc1Cc1nc(-c2ccccc2)cs1` has an inhibition [3] of 10.7% and an inhibition [4] of 100%.

With `Cc1nccn1CC1CCc2c(c3ccccc3n2C)C1=O` (stereo unspecified) the inhibition [5] was 89.7%.

With `Cc1[nH]cnc1Cc1nc(-c2ccccc2F)cs1` the Ki [6] was 1.94 nM and the inhibition [3] was 66.4%.

In the case of `Cc1[nH]cnc1Cc1nc(-c2ccc(Br)cc2)cs1`, the Ki [1] is reported as 270 nM.

`Cc1[nH]cnc1Cc1nc(-c2ccc(Cl)cc2)cs1` gave a Ki [1] of 34 nM.

In the case of `Cc1[nH]cnc1Cc1nc(-c2cccc3cccnc23)cs1`, the Ki [6] is reported as 1 nM, the inhibition [5] is reported as 91.9% and the inhibition [3] is reported as 43%.

Compound `c1cnc2c(-c3csc(Cc4c[nH]cn4)n3)cccc2c1` has a Ki [1] of 0.31 nM.

With `COc1cccc(-c2csc(Cc3[nH]cnc3C)n2)c1` the Ki [1] was 2 nM.

`COc1ccccc1-c1csc(Cc2[nH]cnc2C)n1` showed a Ki [6] of 0.42 nM, an inhibition [3] of 57.9% and an inhibition [4] of 100%. It also gave an inhibition [7] of 88.5%.

Compound `Cc1nc[nH]c1Cc1nc(-c2ccccc2)cs1` has a Ki [6] of 1.8 nM, a Ki [8] of over 1000 nM and a Ki [9] of over 1000 nM. The Ki [10] was over 1000 nM, the Ki [11] was over 1000 nM and the Ki [12] was over 1000 nM. The Ki [13] was over 1000 nM, the Ki [14] was over 1000 nM and the Ki [15] was over 1000 nM. It also gave a Ki [16] of over 1000 nM, a Ki [17] of over 1000 nM and a Ki [18] of over 1000 nM.

`Cc1[nH]cnc1Cc1nc(-c2c[nH]c3ccccc23)cs1` showed an inhibition [4] of 45.2%.

Work on `Cc1nc[nH]c1Cc1nc(-c2c[nH]c3ccccc23)cs1` yielded a Ki [6] of 12 nM.

`N=C(N)NCc1nc(-c2c[nH]c3ccccc23)cs1` showed a Ki [1] of 3.3 nM.

Work on `Cc1ccc(-c2csc(Cc3[nH]cnc3C)n2)cc1` yielded a Ki [1] of 110 nM.

`Cc1[nH]cnc1Cc1nc(-c2cccc(F)c2)cs1` showed a Ki [1] of 3.7 nM.

`N=C(N)NCCCCOC(=O)c1c[nH]c2ccccc12` showed a Ki [1] of 29 nM.
